# Published values collected from several papers.
# Protocols differ between the studies behind these lines.
# Organism: Staphylococcus aureus
SMILES,assay,system,conditions,measurement,value
CN(C)CCCN1c2ccccc2Sc2ccc(Cl)cc21,"microbial killing, broth dilution",ATCC43300,18 h,MBC,64 µg/mL
CN[C@H](CC(C)C)C(=O)N[C@H]1C(=O)N[C@@H](CC(N)=O)C(=O)N[C@H]2C(=O)N[C@H]3C(=O)N[C@H](C(=O)N[C@H](C(=O)O)c4cc(O)cc(O)c4-c4cc3ccc4O)[C@H](O)c3ccc(c(Cl)c3)Oc3cc2cc(c3O[C@@H]2O[C@H](CO)[C@@H](O)[C@H](O)[C@H]2O[C@H]2C[C@](C)(N)[C@H](O)[C@H](C)O2)Oc2ccc(cc2Cl)[C@H]1O,microbial growth,MSSA,clinical isolate,MIC90,1 µg/mL
O=C(/C=C/C=C/c1ccccc1)c1ccccc1OCc1ccc(Cl)cc1,"microbial growth, well diffusion",MTCC96,"1000 µg/mL, 18 h",inhibition zone,7 mm
CCCS(=O)(=O)Oc1ccc(C=NNC(=O)CSc2nc3c(C)cccc3c(=O)n2-c2ccccc2)cc1OC,"microbial growth, well diffusion",MRSA,20 µg/mL,inhibition zone,4 mm
CC(=O)NC[C@H]1CN(c2ccc(N3CCOCC3)c(F)c2)C(=O)O1,microbial growth,MSSA,clinical isolate,MIC90,2 µg/mL
O=C(O)c1cn(C2CC2)c2cc(N3CCNCC3)c(F)cc2c1=O,"microbial growth, well diffusion",MRSA,20 µg/mL,inhibition zone,3 mm
O=C(/C=C/C=C/c1ccccc1)c1ccccc1OCc1ccc(Cl)c(Cl)c1,"microbial growth, well diffusion",MTCC96,"1000 µg/mL, 18 h",inhibition zone,7 mm
Nc1ccc(S(=O)(=O)Nc2ncccn2)cc1,"microbial growth, well diffusion",MRSA,20 µg/mL,inhibition zone,2 mm
CC1(C)S[C@@H]2[C@H](NC(=O)[C@H](N)c3ccccc3)C(=O)N2[C@H]1C(=O)O,microbial growth,MSSA,clinical isolate,MIC90,64 µg/mL
O=C(/C=C/C=C/c1ccccc1)c1ccccc1OCc1ccccc1Cl,"microbial growth, well diffusion",MTCC96,"1000 µg/mL, 18 h",inhibition zone,7 mm
CCS(=O)(=O)Oc1ccc(C=NNC(=O)CSc2nc3c(C)cccc3c(=O)n2-c2ccccc2)cc1,"microbial growth, well diffusion",MRSA,20 µg/mL,inhibition zone,3 mm
COc1cc2c(cc1OC)[C@@H]1Cc3ccc(OC)c(OC)c3CN1CC2,microbial growth,,24 h,MIC50,> 1600 µM
CC[C@H]1OC(=O)[C@H](C)[C@@H](O[C@H]2C[C@@](C)(OC)[C@@H](O)[C@H](C)O2)[C@H](C)[C@@H](O[C@@H]2O[C@H](C)C[C@H](N(C)C)[C@H]2O)[C@](C)(O)C[C@@H](C)/C(=N\OCOCCOC)[C@H](C)[C@@H](O)[C@]1(C)O,microbial growth,MSSA,clinical isolate,MIC90,64 µg/mL
COc1ccc(C=NNC(=O)CSc2nc3c(C)cccc3c(=O)n2-c2ccccc2)cc1OS(C)(=O)=O,"microbial growth, well diffusion",MRSA,20 µg/mL,inhibition zone,3 mm
O=C(O)c1cn(C2CC2)c2cc(N3CCNCC3)c(F)cc2c1=O,"microbial growth, broth dilution",,,MIC90,3.13 µM
C=C[C@]1(C)C[C@@H](OC(=O)CS[C@@H]2C[C@H]3CC[C@@H](C2)N3C)[C@]2(C)[C@H](C)CC[C@]3(CCC(=O)[C@H]32)[C@@H](C)[C@@H]1O,microbial growth,MRSA,clinical isolate,MIC90,0.125 µg/mL
CN(C)CCCN1c2ccccc2Sc2ccc(C(F)(F)F)cc21,"microbial killing, broth dilution",ATCC43300,18 h,MBC,64 µg/mL
